According to ChEMBL document CHEMBL5055621, “Synthesis and Characterization of the Novel Rodent-Active and CNS-Penetrant P2X7 Receptor Antagonist Lu AF27139” (J Med Chem, 2021):

Assays:
Cytochrome P450 2D6 [1] = molecular target: T1, Cytochrome P450 2D6 (Homo sapiens, UniProt P10635); assay: Inhibition of CYP2D6 (unknown origin) upto 25 uM; format: ADME
[2] = Inhibition of BzATP-induced current in rat primary microglia cells measured after repeated BzATP treatment at -60 mV at 10 nM by whole cell patch clamp assay relative to control; format: functional
Procedure, shortened: (§1)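 Rat primary microglia were whole-cell patch-clamped at −60 mV (external pH 7.4 with 1.8 mM CaCl2; CsCl/EGTA internal pH 7.2). Currents came from 10 s applications of 300 μM BzATP, applied repeatedly. Compound was applied by gravity via capillary for 60 s, and inhibition was taken relative to the control response.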

[3] = Cmax in male rat at 3 mg/kg, po after 7 days; format: ADME, organism-based; design: dose 3 mg/kg, time 7 day, route po; conditions: in vivo
[4] = Tmax in female mouse at 100 mg/kg, po administered as single dose; conditions: in vivo
Cytochrome P450 2C9 = Cytochrome P450 2C9 (Homo sapiens, UniProt P11712); assay: Inhibition of CYP2C9 (unknown origin) upto 25 uM; format: ADME
[5] = molecular target: Voltage-dependent L-type calcium channel subunit alpha-1C (Homo sapiens, UniProt Q13936); assay: Inhibition of human Cav1.2 at 10 uM
Procedure, shortened: (§2)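 Human Nav1.5, Cav1.2 and KCNQ1/minK channels were tested at 10 μM.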

Cytochrome P450 2D6 [6] = molecular target: T1, Cytochrome P450 2D6; assay: Time dependent inhibition of CYP2D6 (unknown origin) upto 25 uM; format: ADME
[7] = AUC (0 to 8 hrs) in female mouse at 100 mg/kg, po after 14 days; conditions: in vivo
Cytochrome P450 2C8 = molecular target: T2, Cytochrome P450 2C8 (Homo sapiens, UniProt P10632); assay: Inhibition of CYP2C8 (unknown origin) upto 25 uM; format: ADME
T2 sequence (P10632 whole entry): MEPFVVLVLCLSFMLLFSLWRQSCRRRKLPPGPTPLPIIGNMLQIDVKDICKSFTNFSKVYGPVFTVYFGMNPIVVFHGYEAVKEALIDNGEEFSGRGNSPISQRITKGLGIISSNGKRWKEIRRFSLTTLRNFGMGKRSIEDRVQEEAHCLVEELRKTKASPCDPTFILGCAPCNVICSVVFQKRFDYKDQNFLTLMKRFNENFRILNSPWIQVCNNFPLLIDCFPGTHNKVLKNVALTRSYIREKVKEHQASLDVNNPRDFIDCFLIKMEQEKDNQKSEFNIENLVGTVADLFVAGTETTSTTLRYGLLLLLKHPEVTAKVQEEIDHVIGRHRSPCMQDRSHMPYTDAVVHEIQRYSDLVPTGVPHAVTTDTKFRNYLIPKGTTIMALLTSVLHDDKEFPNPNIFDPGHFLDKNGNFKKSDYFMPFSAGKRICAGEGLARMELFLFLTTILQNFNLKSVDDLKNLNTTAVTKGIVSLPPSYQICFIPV

Rattus norvegicus = assay: Toxicity in Sprague-Dawley rat assessed as histological changes up to 150 mg/kg, po by 7 days exploratory toxicology study; format: organism-based; conditions: in vivo, 168 h, time 7 day
Procedure, shortened: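 Exploratory 7-day repeat oral toxicity study in male and female rats at doses from 3 up to 150 mg/kg po. Endpoints were macroscopic pathology, histology and hematology.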

[8] = Apparent permeability across apical to basolateral side in MDCK-MDR1 cells by LC-MS/MS analysis; conditions: dog
in vitro = conditions: human, liver microsomes
[9] = Inhibition of BzATP-induced current in rat primary microglia cells measured after repeated BzATP treatment at -60 mV at 30 nM by whole cell patch clamp assay relative to control; format: functional; procedure, shortened: as §1
[10] = Free plasma concentration in rat at 3 mg/kg, po after 1 hr by ex vivo equilibrium dialysis; format: ADME, organism-based
Procedure, shortened: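 Male Sprague–Dawley rats were dosed orally at 1–100 mg/kg, and total plasma concentration was measured at 1 and 2 h. This was multiplied by fraction unbound from ex vivo equilibrium dialysis; mean ± SEM, n = 3 animals.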

[11] = Volume of distribution at steady state in rat at 1 mg/kg, iv and 2 mg/kg, po; format: ADME, organism-based; conditions: in vivo
Procedure, shortened: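 Plasma concentration–time profiles were obtained in rats after an iv dose of 1 mg/kg and a po dose of 2 mg/kg. Parameters were estimated by noncompartmental analysis. In vivo work used male Sprague–Dawley rats of 150−200 g unless noted otherwise.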

[12] = AUC (0 to 8 hr) in male rat at 150 mg/kg, po after 7 days; format: ADME, organism-based; design: time 7 day, dose 150 mg/kg, route po; conditions: in vivo
Procedure, shortened: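 Oral dosing in male Sprague-Dawley rats (150−200 g, 7-day acclimation, standard housing) in a 7-day exploratory toxicology study.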

[13] = molecular target: T3, Potassium voltage-gated channel subfamily KQT member 1 (Homo sapiens, UniProt P51787); assay: Inhibition of human KCNQ1 at 10 uM; procedure, shortened: as §2
T3 sequence (P51787 whole entry): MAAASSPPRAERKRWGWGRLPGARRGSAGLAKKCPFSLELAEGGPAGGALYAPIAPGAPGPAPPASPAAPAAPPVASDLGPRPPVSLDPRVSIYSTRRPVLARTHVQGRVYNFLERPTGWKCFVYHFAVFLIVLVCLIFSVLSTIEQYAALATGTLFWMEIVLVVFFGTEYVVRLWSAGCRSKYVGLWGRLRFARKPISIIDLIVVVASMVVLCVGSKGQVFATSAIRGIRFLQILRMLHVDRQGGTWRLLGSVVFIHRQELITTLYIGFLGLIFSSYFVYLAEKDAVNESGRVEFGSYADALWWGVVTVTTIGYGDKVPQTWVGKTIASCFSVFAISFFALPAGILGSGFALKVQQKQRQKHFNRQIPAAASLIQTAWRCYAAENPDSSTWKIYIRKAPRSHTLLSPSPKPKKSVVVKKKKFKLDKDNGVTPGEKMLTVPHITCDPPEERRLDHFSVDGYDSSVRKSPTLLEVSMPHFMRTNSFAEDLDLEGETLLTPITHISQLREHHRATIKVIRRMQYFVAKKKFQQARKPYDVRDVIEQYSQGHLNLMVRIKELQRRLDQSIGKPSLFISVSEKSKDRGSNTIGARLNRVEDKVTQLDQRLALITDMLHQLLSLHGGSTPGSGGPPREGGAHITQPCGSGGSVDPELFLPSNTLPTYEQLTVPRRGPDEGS

T1 sequence (P10635 whole entry): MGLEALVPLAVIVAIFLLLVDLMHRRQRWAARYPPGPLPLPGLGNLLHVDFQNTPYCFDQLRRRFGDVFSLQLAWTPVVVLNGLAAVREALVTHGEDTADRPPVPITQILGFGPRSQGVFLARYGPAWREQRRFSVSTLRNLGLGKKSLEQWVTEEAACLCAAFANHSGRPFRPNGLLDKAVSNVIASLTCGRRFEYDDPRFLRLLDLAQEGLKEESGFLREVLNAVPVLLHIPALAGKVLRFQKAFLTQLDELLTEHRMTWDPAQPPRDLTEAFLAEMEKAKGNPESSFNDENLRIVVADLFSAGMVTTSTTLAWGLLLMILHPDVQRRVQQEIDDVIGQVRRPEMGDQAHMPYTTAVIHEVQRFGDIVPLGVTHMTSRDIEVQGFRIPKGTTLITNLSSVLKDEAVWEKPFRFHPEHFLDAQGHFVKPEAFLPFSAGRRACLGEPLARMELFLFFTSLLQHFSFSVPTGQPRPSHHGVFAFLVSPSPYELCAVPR
Chain of Voltage-dependent L-type calcium channel subunit alpha-1C (Q13936 whole entry): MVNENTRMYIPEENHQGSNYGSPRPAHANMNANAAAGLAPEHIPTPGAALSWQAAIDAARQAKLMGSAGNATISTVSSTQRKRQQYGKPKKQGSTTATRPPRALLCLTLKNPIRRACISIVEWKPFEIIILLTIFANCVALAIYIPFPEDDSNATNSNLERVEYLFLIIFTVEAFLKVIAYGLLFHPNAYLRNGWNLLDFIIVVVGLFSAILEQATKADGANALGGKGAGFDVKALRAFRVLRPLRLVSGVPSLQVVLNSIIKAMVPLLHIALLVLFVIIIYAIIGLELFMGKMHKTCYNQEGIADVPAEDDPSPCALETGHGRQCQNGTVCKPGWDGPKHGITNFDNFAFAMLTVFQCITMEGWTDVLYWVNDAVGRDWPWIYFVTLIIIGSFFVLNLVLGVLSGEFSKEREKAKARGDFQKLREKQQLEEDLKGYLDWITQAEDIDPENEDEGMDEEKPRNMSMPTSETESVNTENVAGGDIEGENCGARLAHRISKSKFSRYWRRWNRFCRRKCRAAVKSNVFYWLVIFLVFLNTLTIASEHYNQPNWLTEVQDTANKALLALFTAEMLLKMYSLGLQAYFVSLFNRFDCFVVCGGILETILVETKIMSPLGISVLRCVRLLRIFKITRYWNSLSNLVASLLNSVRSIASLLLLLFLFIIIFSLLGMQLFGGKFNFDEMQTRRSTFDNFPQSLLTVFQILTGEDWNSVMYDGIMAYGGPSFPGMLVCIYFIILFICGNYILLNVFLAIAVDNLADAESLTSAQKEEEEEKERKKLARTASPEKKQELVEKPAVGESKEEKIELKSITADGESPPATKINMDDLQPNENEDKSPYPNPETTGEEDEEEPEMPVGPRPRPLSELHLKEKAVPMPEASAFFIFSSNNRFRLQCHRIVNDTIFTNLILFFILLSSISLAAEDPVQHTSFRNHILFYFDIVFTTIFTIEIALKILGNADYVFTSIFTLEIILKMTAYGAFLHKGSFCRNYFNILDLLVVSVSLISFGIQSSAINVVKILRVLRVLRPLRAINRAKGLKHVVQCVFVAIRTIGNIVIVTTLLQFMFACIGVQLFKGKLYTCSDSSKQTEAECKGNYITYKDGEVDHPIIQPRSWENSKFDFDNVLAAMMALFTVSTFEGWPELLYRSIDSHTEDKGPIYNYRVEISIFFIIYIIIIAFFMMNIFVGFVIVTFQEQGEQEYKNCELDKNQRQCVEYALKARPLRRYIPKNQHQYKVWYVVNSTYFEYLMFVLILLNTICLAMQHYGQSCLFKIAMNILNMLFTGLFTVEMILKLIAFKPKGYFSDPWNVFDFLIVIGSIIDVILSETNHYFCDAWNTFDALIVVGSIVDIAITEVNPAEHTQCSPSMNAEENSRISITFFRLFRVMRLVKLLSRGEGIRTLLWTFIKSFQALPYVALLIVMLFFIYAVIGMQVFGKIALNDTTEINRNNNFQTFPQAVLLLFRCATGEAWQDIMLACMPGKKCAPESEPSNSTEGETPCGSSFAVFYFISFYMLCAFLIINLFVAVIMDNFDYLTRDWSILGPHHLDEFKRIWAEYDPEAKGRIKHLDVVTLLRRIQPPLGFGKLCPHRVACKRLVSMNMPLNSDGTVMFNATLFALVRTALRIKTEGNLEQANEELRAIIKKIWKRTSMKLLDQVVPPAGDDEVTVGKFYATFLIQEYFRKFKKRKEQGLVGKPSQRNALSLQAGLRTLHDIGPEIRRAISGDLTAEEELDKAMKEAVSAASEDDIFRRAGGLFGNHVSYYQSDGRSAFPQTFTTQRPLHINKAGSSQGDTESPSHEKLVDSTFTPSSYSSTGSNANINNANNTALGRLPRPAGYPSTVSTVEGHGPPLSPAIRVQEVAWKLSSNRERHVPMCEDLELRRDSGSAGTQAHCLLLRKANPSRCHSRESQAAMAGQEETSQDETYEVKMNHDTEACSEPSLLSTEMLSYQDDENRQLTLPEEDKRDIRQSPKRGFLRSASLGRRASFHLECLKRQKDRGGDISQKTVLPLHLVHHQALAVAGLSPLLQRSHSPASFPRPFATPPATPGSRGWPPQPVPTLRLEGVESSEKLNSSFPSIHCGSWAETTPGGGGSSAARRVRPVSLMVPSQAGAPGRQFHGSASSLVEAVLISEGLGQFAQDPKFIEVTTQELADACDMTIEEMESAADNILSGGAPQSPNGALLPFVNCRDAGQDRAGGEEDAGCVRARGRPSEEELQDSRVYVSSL
Chain of Cytochrome P450 2C9 (P11712 whole entry): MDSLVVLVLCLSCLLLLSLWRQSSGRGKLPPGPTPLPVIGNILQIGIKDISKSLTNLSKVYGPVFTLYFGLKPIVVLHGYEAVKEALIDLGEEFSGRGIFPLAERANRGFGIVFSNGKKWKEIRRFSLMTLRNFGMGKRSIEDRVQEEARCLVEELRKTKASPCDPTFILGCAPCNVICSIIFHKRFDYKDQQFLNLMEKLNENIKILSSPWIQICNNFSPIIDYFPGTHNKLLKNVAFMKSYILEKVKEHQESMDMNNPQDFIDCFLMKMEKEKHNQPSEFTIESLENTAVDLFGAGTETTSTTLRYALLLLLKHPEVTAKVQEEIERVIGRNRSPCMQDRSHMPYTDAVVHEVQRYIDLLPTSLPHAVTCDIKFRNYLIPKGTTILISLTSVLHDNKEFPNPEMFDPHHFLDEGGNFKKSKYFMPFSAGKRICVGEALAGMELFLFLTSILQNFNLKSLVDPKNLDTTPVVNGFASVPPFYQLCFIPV

inhibition (INH) (Cytochrome P450 2D6 [1]): Not Active | Cmax [3]: 4.64 µM | Tmax [4]: 1 h | inhibition (INH) (Cytochrome P450 2C9): Not Active | TDI (Cytochrome P450 2D6 [6]): Not Active | AUC at 336 h [7]: 131 µM·h | inhibition (INH) (Cytochrome P450 2C8): Not Active | Papp A:B [8]: 15 ×10⁻⁶ cm/s | CLint scaled at 1 h, 1 µM (in vitro): 43.3 mL/min/kg | Cp(f) [10]: 0.0712 µM | Vdss [11]: 0.95 L/kg | AUC at 168 h [12]: 210 µM·h | inhibition (INH) [13]: Not Active
SMILES: O=C(NC[C@H](c1ccc(Cl)cc1)N1CCOCC1)c1sc(-c2ncccn2)nc1C(F)(F)F
inhibition at 0.01 µM [2]: 31% | inhibition (INH) [5]: Not Active | Activity (Rattus norvegicus): Non-Toxic | inhibition at 0.03 µM [9]: 67%
